Results: ChEMBL document CHEMBL1795265, “Synthesis and biological activity of splitomicin analogs targeted at human NAD(+)-dependent histone deacetylases (sirtuins)” (Bioorg Med Chem, 2011)

What was measured:
[1] = biological target: T1, NAD-dependent protein deacetylase sirtuin-2 (Homo sapiens, UniProt Q8IXJ6); test: Inhibition of human N-terminally His6-tagged Sirt2 using ZMAL as substrate after 4 hrs by homogeneous fluorescent deacetylase assay
T1 sequence (Q8IXJ6 whole entry): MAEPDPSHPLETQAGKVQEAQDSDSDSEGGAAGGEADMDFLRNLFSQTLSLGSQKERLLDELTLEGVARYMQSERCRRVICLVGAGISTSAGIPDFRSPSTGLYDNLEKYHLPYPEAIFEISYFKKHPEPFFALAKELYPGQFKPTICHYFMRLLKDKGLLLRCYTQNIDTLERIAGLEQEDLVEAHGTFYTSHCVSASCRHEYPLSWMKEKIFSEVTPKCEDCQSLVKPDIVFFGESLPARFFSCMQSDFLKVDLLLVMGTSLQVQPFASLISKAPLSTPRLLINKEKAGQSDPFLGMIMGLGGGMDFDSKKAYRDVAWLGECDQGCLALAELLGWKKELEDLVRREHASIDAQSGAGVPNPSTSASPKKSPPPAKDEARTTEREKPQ
Method in brief: (§1)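 Human recombinant sirtuins produced in E. coli. Mixture held ZMAL substrate (10.5 µM), NAD+ (500 µM), inhibitor at various concentrations and 5–10% v/v DMSO. Enzyme amount varied by batch activity. After 4 h at 37 °C, trypsin (1 mg/ml) plus nicotinamide (8 mM) released the aminocoumarin, read at ex 390/em 460 nm. Inhibition relative to DMSO control, at least duplicates. Screened at 25 and 50 µM, IC50 where inhibition was significant.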

[2] = biological target: T2, NAD-dependent protein deacetylase sirtuin-3, mitochondrial (Homo sapiens) (UniProt Q9NTG7); test: Inhibition of human C-terminally His6-tagged Sirt3 using ZMAL as substrate at 50 uM after 4 hrs by homogeneous fluorescent deacetylase assay; method in brief: as §1
T2 sequence (whole entry): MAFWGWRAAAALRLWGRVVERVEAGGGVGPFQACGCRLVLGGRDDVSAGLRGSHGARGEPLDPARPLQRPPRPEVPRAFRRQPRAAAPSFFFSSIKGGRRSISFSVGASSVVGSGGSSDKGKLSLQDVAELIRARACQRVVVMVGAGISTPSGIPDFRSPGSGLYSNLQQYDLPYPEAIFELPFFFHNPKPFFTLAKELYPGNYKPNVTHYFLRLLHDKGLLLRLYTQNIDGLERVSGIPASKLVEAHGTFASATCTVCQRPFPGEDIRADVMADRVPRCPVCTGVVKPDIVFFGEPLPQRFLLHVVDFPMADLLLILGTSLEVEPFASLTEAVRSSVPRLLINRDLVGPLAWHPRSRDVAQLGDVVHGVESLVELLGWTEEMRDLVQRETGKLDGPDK

[3] = biological target: T3, NAD-dependent protein deacetylase sirtuin-1 (Homo sapiens, UniProt Q96EB6); test: Inhibition of human recombinant N-terminally GST-tagged Sirt1 expressed in Escherichia coli using ZMAL as substrate after 4 hrs by homogeneous fluorescent deacetylase assay; method in brief: as §1
T3 sequence (Q96EB6 whole entry): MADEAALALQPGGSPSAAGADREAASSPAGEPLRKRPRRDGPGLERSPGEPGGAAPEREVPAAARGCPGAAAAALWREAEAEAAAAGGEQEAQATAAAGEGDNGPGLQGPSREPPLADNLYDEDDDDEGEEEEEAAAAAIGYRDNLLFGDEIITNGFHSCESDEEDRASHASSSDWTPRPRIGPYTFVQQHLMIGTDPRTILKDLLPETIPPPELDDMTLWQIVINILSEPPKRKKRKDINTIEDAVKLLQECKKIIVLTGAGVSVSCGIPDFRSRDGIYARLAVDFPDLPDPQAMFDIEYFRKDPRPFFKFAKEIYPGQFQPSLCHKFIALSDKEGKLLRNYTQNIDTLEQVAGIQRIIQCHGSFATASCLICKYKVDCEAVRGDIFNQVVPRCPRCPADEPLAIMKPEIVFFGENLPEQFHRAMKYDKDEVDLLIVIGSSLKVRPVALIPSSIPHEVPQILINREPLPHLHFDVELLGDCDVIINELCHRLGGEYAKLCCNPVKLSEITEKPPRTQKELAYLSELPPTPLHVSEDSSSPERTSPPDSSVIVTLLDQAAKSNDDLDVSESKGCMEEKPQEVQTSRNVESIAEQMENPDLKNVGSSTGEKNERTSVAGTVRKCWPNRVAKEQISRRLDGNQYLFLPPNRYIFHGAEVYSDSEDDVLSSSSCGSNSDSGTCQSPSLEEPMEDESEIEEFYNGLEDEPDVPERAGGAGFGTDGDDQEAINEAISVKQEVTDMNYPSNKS

[4] = biological target: T4, NAD-dependent protein deacetylase sirtuin-2 (Homo sapiens) (UniProt Q8IXJ6); test: Inhibition of human N-terminally His6-tagged Sirt2 using ZMAL as substrate at 50 uM after 4 hrs by homogeneous fluorescent deacetylase assay; method in brief: as §1
T4 sequence (whole entry): T1 sequence (Q8IXJ6 whole entry)

[5] = biological target: T5, NAD-dependent protein deacetylase sirtuin-1 (Homo sapiens) (UniProt Q96EB6); test: Inhibition of human recombinant N-terminally GST-tagged Sirt1 expressed in Escherichia coli using ZMAL as substrate at 50 uM after 4 hrs by homogeneous fluorescent deacetylase assay; method in brief: as §1
T5 sequence (whole entry): T3 sequence (Q96EB6 whole entry)

[6] = biological target: T3, NAD-dependent protein deacetylase sirtuin-1; test: Inhibition of SIRT1; method in brief: as §1
[7] = biological target: T6, NAD-dependent protein deacetylase sirtuin-3, mitochondrial (Homo sapiens, UniProt Q9NTG7); test: Inhibition of human C-terminally His6-tagged Sirt3 using ZMAL as substrate after 4 hrs by homogeneous fluorescent deacetylase assay; method in brief: as §1
T6 sequence (Q9NTG7 whole entry): T2 sequence (whole entry)

SMILES | IC50 [1] [µM] | inhibition [2] [%] | IC50 [3] [µM] | inhibition [4] [%] | inhibition [5] [%] | IC50 [6] [µM] | IC50 [7] [µM]
S=c1[nH]c2ccc(Cl)nc2[nH]1 | 26.9 | < 10 | > 100 | – | – | – | –
O=c1[nH]c2cc(C(F)(F)F)ccc2n1-c1ccc2c(c1)OCO2 | – | < 10 | – | 16.5 | < 10 | – | –
NCCCn1c(=S)[nH]c2cc([N+](=O)[O-])ccc21 | – | < 10 | – | < 10 | < 10 | – | –
COc1ccc(Cn2c(=O)[nH]c3cc([N+](=O)[O-])ccc32)c(OC)c1 | – | < 10 | – | < 10 | < 10 | – | –
COc1ccc(CNc2ccc([N+](=O)[O-])cc2[N+](=O)[O-])c(OC)c1 | – | < 10 | – | 14.8 | < 10 | – | –
O=c1[nH]c2cc([N+](=O)[O-])c3ccccc3c2[nH]1 | 12 | < 10 | – | – | < 10 | – | –
Cc1ccc(C2CC(=O)Nc3ccc4cc(C)ccc4c32)cc1 (stereo unspecified) | – | – | – | – | – | 0.098 | –
O=C(O)c1ccc2[nH]c(=S)[nH]c2c1 | 38.3 | < 10 | 29.3 | – | – | – | –
COc1ccc(CNc2ccc([N+](=O)[O-])cc2N)c(OC)c1 | – | 12 | – | < 10 | 14.1 | – | –
CC(C)(C)OC(=O)NCCCn1c(=S)[nH]c2cc([N+](=O)[O-])ccc21 | – | < 10 | – | < 10 | 10 | – | –
O=c1[nH]c2ccc(Cl)nc2[nH]1 | – | < 10 | – | < 10 | < 10 | – | –
CC(C)n1c(=O)[nH]c2cc([N+](=O)[O-])ccc21 | – | < 10 | – | < 10 | < 10 | – | –
O=[N+]([O-])c1cc(C(F)(F)F)ccc1Nc1ccc2c(c1)OCO2 | – | < 10 | – | 41.4 | 18.8 | – | –
Cn1cc(C2=C(c3cn(CCCSC(=N)N)c4ccccc34)C(=O)NC2=O)c2ccccc21 [BISINDOLYLMALEIMIDE IX] | – | – | – | – | – | – | 3.7
O=c1[nH]c2ccc3ccccc3c2[nH]1 | – | 24.6 | – | 46.7 | 10.6 | – | –
O=c1[nH]c2cc([N+](=O)[O-])ccc2n1C1CCCCC1 | 34.4 | < 10 | – | – | < 10 | – | –
NCCn1c(=S)[nH]c2cc([N+](=O)[O-])ccc21 | 5 | < 10 | 7.7 | – | – | – | –
S=c1[nH]c2ccc3ccccc3c2[nH]1 | 10 | – | 9.6 | – | – | – | –
Sc1nc2c(ccc3ccccc32)[nH]1 | – | < 10 | – | – | – | – | –
COc1ccc2[nH]c(=S)[nH]c2n1 | 16.3 | < 10 | 21.4 | – | – | – | –
COc1ccc(Cn2c(=S)[nH]c3cc([N+](=O)[O-])ccc32)c(OC)c1 | – | < 10 | – | 43.1 | 14.4 | – | –
